Compounds with a hit are over-represented: about 4.2% of the library has one in this group of screens.
HDAC3 inhib: human HDAC3 inhibition | O15379 | recombinant HDAC3, fluorogenic peptide/trypsin coupled, fluorescence | inhibition, % at 8.3 µM | 0.15% of 320,000 active; in the data active = inhibition above about 26%, passing the limit was not always enough; inconclusive = no clear call, values can overlap the other calls
Target sequence (O15379 whole entry, looked up): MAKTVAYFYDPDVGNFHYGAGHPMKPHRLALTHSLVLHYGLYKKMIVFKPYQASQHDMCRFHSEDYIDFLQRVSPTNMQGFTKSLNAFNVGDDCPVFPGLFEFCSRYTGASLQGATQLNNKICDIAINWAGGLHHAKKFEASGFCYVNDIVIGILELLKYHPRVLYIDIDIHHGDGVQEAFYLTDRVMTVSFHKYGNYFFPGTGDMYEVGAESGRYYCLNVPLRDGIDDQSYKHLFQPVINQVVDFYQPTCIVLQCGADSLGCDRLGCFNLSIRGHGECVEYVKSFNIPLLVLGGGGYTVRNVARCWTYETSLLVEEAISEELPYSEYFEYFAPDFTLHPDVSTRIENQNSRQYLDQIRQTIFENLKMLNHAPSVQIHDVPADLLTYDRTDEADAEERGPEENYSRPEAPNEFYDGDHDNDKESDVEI
CTSL1 counter: cathepsin L1 inhibition, PFM18AAP counter-screen; recombinant F. hepatica cathepsin L1, Z-Leu-Arg-MCA fluorescence; inhibition, % at 5.96 µM; 0.49% of 300,000 active;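 active = inhibition above the mean of all tested compounds plus 3 SD, set per screening campaign, cut at about 17% in these data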;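 note: 0% = plate median of test compound wells and 100% = 1 µM Z-Phe-Ala-diazomethylketone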
AHR act: activates the human aryl hydrocarbon receptor; 2.5% of 320,000 active; P35869; activation, % at 5 µM; AHR-responsive luciferase reporter cells, luminescence; in the data active = activation above about 47%;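 note: 0% = vehicle wells and 100% = reference agonist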
SENP1 FRET inh: inhibitors of human SENP1 SUMO protease catalytic domain; AID 624204; 0.21% of 360,000 active; inhibition, % at 10 µM; recombinant SENP1 catalytic domain, CyPet-SUMO1-YPet FRET cleavage;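 active = inhibition at least 30% at 10 µM, raw YFP signal under a set limit, fluorescence ratio 0.5 to 1.5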;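 note: 0% = enzyme with DMSO and 100% = no enzyme wells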
Target sequence (Q9P0U3 419-644 limits assumed): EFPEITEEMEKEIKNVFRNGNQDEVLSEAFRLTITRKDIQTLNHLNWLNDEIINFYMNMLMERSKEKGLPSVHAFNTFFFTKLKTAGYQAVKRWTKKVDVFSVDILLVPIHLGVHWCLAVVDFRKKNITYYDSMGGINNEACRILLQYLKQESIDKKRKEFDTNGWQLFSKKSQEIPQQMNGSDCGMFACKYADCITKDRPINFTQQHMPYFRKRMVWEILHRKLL
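Assay system – human recombinant His6-tagged SENP1 catalytic domain enzyme · Input – SENP1 enzyme, 20 pM final · Buffer or medium – Tris pH 8 buffer plus EDTA, NaCl, BME, BSA, NP40, catalase · Schedule – 50 min reaction at room temperature · Technique – FRET read of cyan and yellow fluorescence · Control set – no-enzyme wells low, DMSO-plus-enzyme wells high control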
M18AAP inhibitor: PfM18AAP enzyme inhibition | 1.2% of 290,000 active | inhibition, % at 7.35 µM | recombinant PfM18AAP, H-Glu-NHMec fluorogenic cleavage;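 active = inhibition above the campaign mean inhibition over all tested compounds plus 3 SD, cut at about 28% in these data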;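 note: 0% = plate median of test compound wells and 100% = 2 mM ZnCl2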
GAA850 FXN act: increases GAA850 frataxin promoter reporter activity; HEK293 lucGAA850 FXN promoter luciferase reporter, 24 h; percent of 10 µM SAHA response; activation, % at 6 µM; 0.56% of 360,000 active; AID 540364;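 active = activation above the average of all compounds screened plus 3 SD, cutoff fixed separately per campaign, cut at about 7.5% in these data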;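 note: 0% = DMSO wells and 100% = 10 µM SAHA wells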
Starred values were filed as active, the others as inactive; ? = inconclusive; . = not tested or not shown.

SMILES | HDAC3 inhib | CTSL1 counter | AHR act | SENP1 FRET inh | M18AAP inhibitor | GAA850 FXN act
Cn1c(=O)[nH]c(=O)c2c1nc(SCCN1CCCCC1)n2Cc1ccccc1 | 4 | 3 | 1 | 3 | -6 | 0
COc1cccc(-c2nc(-c3ccccn3)no2)c1 | 0 | -1 | 64* | . | 3 | .
CC(NC(=O)c1ccc(Cl)c(Cl)c1)c1ccc(-c2ccccc2)cc1 (centres undefined) | -2 | -2 | 2 | 2 | -1 | 1
COc1ccc(OC)c2sc(NC(=O)CCSc3ccccc3)nc12 | -8 | -1 | 59* | -1 | 4 | -1
O=C(NC1CCCC1)C(C1CC1)n1c(-c2ccncc2)nc2ccccc21 (centres undefined) | . | . | . | 1 | . | .
c1ccc(-c2noc(-c3cccc4ccccc34)n2)cc1 | 0 | 2 | 51* | 0 | 4 | 3
O=C1c2cccc3cccc(c23)C(=O)C1(O)O | 5 | 18* | 10 | 2 | . | 1
CC(NC(=O)COC(=O)CNC(=O)C1CCCCC1)c1ccccc1 (centres undefined) | 0 | . | 0 | -1 | . | 0
COc1ccc(CN2CC(C(=O)NCCc3ccccc3)CC2=O)cc1 (centres undefined) | 1 | 17* | 3 | 1 | 2 | 3
Nc1ccc2c(c1)C(=O)N(c1cccc3ccccc13)C2=O | -7 | -2 | 1 | -25 | -3 | 1
c1ccc(Nc2cc(Nc3ccccc3)[nH]n2)cc1 | 7 | -1 | 70* | 2 | 7 | 6
COc1ccc(Cc2nnc(Cl)c3ccccc23)cc1OC | 2 | 7 | 8 | 0 | 8 | 5
COc1cc(SC)ccc1C(=O)NCC1CCCCC1 | -2 | 7 | 0 | 0 | -13 | 5
Cc1ccc(S(=O)(=O)N(C)C)cc1NC(=S)Nc1cccc2ccccc12 | -4 | -8 | 59* | -20 | -6 | -1
NC(=O)C1CCN(c2nc(-c3ccccc3F)cs2)CC1 | -1 | . | 12 | 5 | . | 2
CCCCc1c(O)nc(SCC(=O)c2ccccc2)[nH]c1=O | 46* | 14 | 0 | 5 | 0 | 2
Cc1ccc(C2=NCCn3c2c2ccc([N+](=O)[O-])cc2[n+]3[O-])cc1 | 4 | 4 | 19 | 7 | . | 1
Fc1ccc(Br)cc1C1C=C(c2cccnc2)Nc2ncnn21 (centres undefined) | 1 | 3 | 59* | -41 | 12 | -4
COc1cc(/C(C#N)=C/c2ccccc2)c([N+](=O)[O-])cc1OC | -3 | 4 | 47* | 1 | 10 | -1
COc1ccc(NC(=O)CN2C(=O)NC(CC(C)C)C2=O)cc1S(=O)(=O)N1CCOCC1 (centres undefined) | 1 | . | 0 | 4 | . | 0
COc1ccc(C)cc1Nc1n[n+](-c2ccccc2)c(-c2ccc(SC)cc2)s1 | 8 | 2 | 73* | 1 | 8 | -2
Cc1ccc(C(=O)Nc2cc(Cl)ccc2-n2cncn2)o1 | . | -3 | 58* | -18 | . | 0
CN(C)c1ccc(N=Nc2ccccc2Br)cc1 | -12 | 6 | 53* | 1 | 6 | 1
C/C(=N\NC(=O)c1cccnc1)c1cccc([N+](=O)[O-])c1 | 1 | 5 | 46 | 1 | 2 | 2
CC(=O)Nc1ccc(-c2sc(Nc3cccc4ccccc34)n[n+]2-c2ccccc2)cc1 | 9 | -4 | 81* | 1 | 3 | 0
SMILES | HDAC3 inhib | CTSL1 counter | AHR act | SENP1 FRET inh | M18AAP inhibitor | GAA850 FXN act
O=C1c2ccccc2C(=O)C1c1ccc2ccccc2n1 | -5 | 1 | 60* | -26 | -1 | 0
COc1cc(OC)c(C(=O)Nc2cc(Cl)ccc2-n2cncn2)cc1OC | 4 | 0 | 59* | -5 | . | 1
CC(=O)Oc1cc2c(C(=O)NCc3ccncc3)c(C)oc2c2ccccc12 | 0 | -20 | 52* | 2 | . | 2
O=C(Nc1ccccc1C(=O)O)c1cc(S(=O)(=O)N2CCOCC2)c(Br)s1 | 15 | 2 | 2 | 2 | 4 | 0
COCCN(CCOC)S(=O)(=O)c1ccc(C(=O)Nc2nc(C)c(C(C)=O)s2)cc1 | -3 | 20* | 0 | 1 | -2 | 1
NC(=S)N/N=C/c1c[nH]c2ccccc12 | 10 | 102* | 11 | -6 | 22 | 0
C=CCn1cnc2c(nnn2-c2ccc(Cl)cc2)c1=O | 2 | 0 | 84* | -3 | 1 | 0
CC(=NNC(=S)N1CCCC1)c1ccccn1 | . | . | . | 0 | . | 6
CN(C)c1cccc(C(=O)NN2C(=O)NC3(CCCCC3)C2=O)c1 | -2 | . | 5 | -1 | . | 2
Cc1ccc(S(=O)(=O)N2CCCCC2)cc1C(=O)OC(C)C(=O)NC1CCCCC1C (centres undefined) | . | . | . | 0 | . | 0
O=S1(=O)CCC(NC(=S)NCCNC(=S)NC2CCS(=O)(=O)C2)C1 (centres undefined) | -6 | 0 | 1 | 2 | -7 | 1
O=C(/C=C/c1c(Cl)nc2ccccn12)N1CCCCC1 | 6 | 2 | 59* | -1 | -5 | 6
Cc1cccc2nc(CSc3nc4ccc([N+](=O)[O-])cc4[nH]3)cn12 | 1 | -5 | 21 | 0 | -7 | 5
Cc1ccc(O)c(-c2cc(-c3cccc(F)c3)n[nH]2)c1 | 2 | 2 | 56* | -2 | -3 | 2
C[C@H]1CN([C@@H](C)CO)S(=O)(=O)c2ccc(/C=C/c3ccccc3)cc2O[C@H]1CN(C)C(=O)NC1CCCCC1 | . | . | . | -6 | . | -1
CCOc1ncccc1C(=O)NNC(=O)c1ccccc1-n1cccc1 | -4 | 0 | 61* | 1 | 0 | 3
CCOc1ccc(NC(=O)Nc2ccc3nsnc3c2)cc1 | -2 | 4 | 7 | 9 | 6 | 4
CCC(=O)NC(=S)Nc1ccc(OC)cc1OC | -1 | -1 | 70* | 0 | -9 | 2
COc1cc(NC(=O)CN(C)S(=O)(=O)c2ccc3c(c2)CC(C)N3C(C)=O)cc(OC)c1 (centres undefined) | . | -2 | 3 | 1 | 1 | -1
CN[C@H]1CCc2cc(OC)c(OC)c(OC)c2-c2ccc(N(C)CC(OC)OC)c(=O)cc21 | 2 | 3 | 2 | 0 | 13 | -2
CC(=O)Nc1ccc(S(=O)(=O)Nc2nc3ccccc3nc2N2CCc3ccccc3C2)cc1 | -12 | 2 | 54* | -34 | 4 | 3
COc1cc([N+](=O)[O-])cc(/C=C2/SC(=S)N(Cc3ccccc3)C2=O)c1O | -11 | 0 | -1 | 79* | 10 | -1
Cc1ccc(CNC(=O)CC[C@H]2O[C@@H](n3cc(C)c(=O)[nH]c3=O)C[C@@H]2O)o1 | . | . | . | -1 | . | .
NC(=O)CCCn1c(C(=O)c2ccc(Cl)cc2)c2ccc(C(F)(F)F)cc2[n+]1[O-] | -2 | 4 | 61* | 0 | . | 2
COC(=O)CSCc1nc2ccccc2[nH]c1=O | 0 | -2 | 64* | -44 | 8 | 3
COc1ccc(N2CCN(C(=O)c3cn(Cc4ccccc4)nc3-c3cccnc3)CC2)cc1 | -4 | . | -1 | 2 | . | 2

Screening data deposited in PubChem BioAssay by several laboratories.
